Common to all, as to assay type: functional, Muscle tissue
Experiment [1] is filed under the species Rattus norvegicus. The experiment is described as follows: Superoxide dismutase activity measured as inhibition of Cytochrome C reduction by 50% in isolated rat heart muscle subjected to global ischemia. Summed up:
(§1)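 Isolated rat hearts: 10 min initial perfusion, then 15 min recirculating Krebs with drug (diluted from 10⁻² M DMSO stock; final DMSO 0.01% v/v, matched in controls), 30 min global ischemia, then 30 min reperfusion with the same regime. Hearts were homogenized and frozen in liquid nitrogen. Enzymes were assayed in the centrifuged supernatant, normalized […]; mean ± S.D.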

The species entered for experiment [2] is Rattus norvegicus. The experiment is described as follows: Effect of compound on Glutathione peroxidase measured as disappearance of NADPH in isolated rat heart muscle subjected to global ischemia. The method in brief: as §1
The species entered for experiment [3] is Rattus norvegicus. The experiment can be described thus: Effect of compound on catalase measured as disappearance of H2O2 in isolated rat heart muscle subjected to global ischemia. Summed up: as §1

Structures are written as SMILES.

For `CC(C)(C)c1cc(-c2cc(=O)c3ccc(O)cc3o2)cc(C(C)(C)C)c1O`, the values for the Activity in the experiment filed under Rattus norvegicus [1], in the experiment listed under Rattus norvegicus [2] and in the experiment filed under Rattus norvegicus [3] were 8433 U (mg of protein)-1, 1982 U (mg of protein)-1 and 21 U (mg of protein)-1, respectively.
As for `CC(C)(C)c1cc(/C=C2\C(=O)c3ccc(O)cc3OC2c2cc(C(C)(C)C)c(O)c(C(C)(C)C)c2)cc(C(C)(C)C)c1O` (stereo not drawn), the Activity in the experiment filed under Rattus norvegicus [1] was 8935 U (mg of protein)-1; in the experiment listed under Rattus norvegicus [2], 1906 U (mg of protein)-1; in the experiment listed under Rattus norvegicus [3], 21 U (mg of protein)-1.
On the same counts, the results for `CC(C)(C)c1cc(/C=C/C(=O)c2ccc(O)cc2O)cc(C(C)(C)C)c1O` are 8740 U (mg of protein)-1, 1879 U (mg of protein)-1 and 20 U (mg of protein)-1.
Taken in the same sequence, the figures for `Oc1ncnc2[nH]ncc12` [ALLOPURINOL] were 9800 U (mg of protein)-1, 1912 U (mg of protein)-1 and 21 U (mg of protein)-1.
Taken in the same sequence, the figures for `Cc1cc(C(C)(C)C)c(O)c(C(C)(C)C)c1` [BUTYLATED HYDROXYTOLUENE] were 9636 U (mg of protein)-1, 1803 U (mg of protein)-1 and 20 U (mg of protein)-1.
For `C[C@@H]1O[C@@H](OC[C@H]2O[C@@H](Oc3c(-c4ccc(O)c(O)c4)oc4cc(O)cc(O)c4c3=O)[C@H](O)[C@@H](O)[C@@H]2O)[C@H](O)[C@H](O)[C@H]1O` [RUTIN], the results for the Activity in the experiment filed under Rattus norvegicus [1], in the experiment filed under Rattus norvegicus [2] and in the experiment filed under Rattus norvegicus [3] were 9077 U (mg of protein)-1, 1829 U (mg of protein)-1 and 21 U (mg of protein)-1, respectively.

Source of the values: ChEMBL document CHEMBL1134044, “Beneficial effects of different flavonoids, on functional recovery after ischemia and reperfusion in isolated rat heart” (2001).
